Source: ChEMBL document CHEMBL1123026, “Preparation and antiarthritic and analgesic activity of 4,5-diaryl-2-(substituted thio)-1H-imidazoles and their sulfoxides and sulfones” (1985)

Legend:
Format in all cases: functional
[1] = test system: Mus musculus; experiment: Effective dose by mouse phenyl-p-benzoquinone writhing (PQW)assay after peroral administration; 3.1-14.0; conditions: po
[2] = test system: Mus musculus; experiment: Effective dose by mouse phenyl-p-benzoquinone writhing (PQW)assay after peroral administration; activity value ranges from (0.37-1.22); conditions: po
[3] = test system: Mus musculus; experiment: Effective dose by mouse phenyl-p-benzoquinone writhing (PQW)assay after peroral administration; 6.8-17.7; conditions: po
[4] = test system: Rattus norvegicus; experiment: Effective dose determined against rat adjuvant arthritis after peroral administration; conditions: po
Summary of the method: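 Male Lewis rats (130-150 g) given 0.1 mL Mycobacterium butyricum adjuvant (5 mg/mL in mineral oil) s.c. into the right hind paw; arthritis developed for 2 weeks. Groups of 10 matched for severity were dosed orally by gavage in PVA-acacia vehicle (10 mL/kg) for 7 days. Uninjected left paw volume was measured the day after the last dose. Percent decrease was calculated vs arthritic and nonarthritic controls. ED50 was read from a visually fitted semilog dose-response line.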

[5] = test system: Mus musculus; experiment: Effective dose by mouse phenyl-p-benzoquinone writhing (PQW)assay after peroral administration; activity value ranges from (4.8 - 25.4); conditions: po
Summary of the method: (§1)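 Fasted (17-21 h) female white mice, 5-20 per double-blind test, dosed orally with compound suspended in 1% methylcellulose. 0.20 mL aqueous 0.01% phenyl-p-benzoquinone given i.p. 6 min before a 10-min observation for stretching/writhing. ED50 (dose protecting 50% of mice) calculated by the moving-average method.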

[6] = test system: Rattus norvegicus; experiment: Decrease in paw volume by the effect of compound at a dose of 25 mg/kg
Summary of the method: (§2)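 Male Lewis rats (130-150 g) got 0.1 mL adjuvant (heat-killed Mycobacterium butyricum, 5 mg/mL in mineral oil) subplantar in the right hind paw and were left 2 weeks. Groups of 10 matched for severity were dosed orally by gavage (PVA-acacia vehicle, 10 mL/kg) for 7 days. Uninjected left hind paw volume was read the next day. % decrease = (arthritic control − treated)/(arthritic − nonarthritic control) × 100; Student's t-test.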

[7] = test system: Mus musculus; experiment: Effective dose by mouse phenyl-p-benzoquinone writhing (PQW)assay after peroral administration; activity value ranges from (8.4-80.4); conditions: po; summary of the method: as §1
[8] = test system: Mus musculus; experiment: Effective dose by mouse phenyl-p-benzoquinone writhing (PQW)assay after peroral administration; activity value ranges from (3.2-12.3); conditions: po; summary of the method: as §1
[9] = test system: Rattus norvegicus; experiment: Decrease in paw volume was evaluated at dose 50 mg/kg; summary of the method: as §2
[10] = test system: Mus musculus; experiment: Effective dose determined by mouse phenyl-p-benzoquinone writhing (PQW) assay after peroral administration; conditions: po; summary of the method: as §1
[11] = test system: Mus musculus; experiment: Effective dose by mouse phenyl-p-benzoquinone writhing (PQW)assay after peroral administration; activity value ranges from (4.9-8.7); conditions: po; summary of the method: as §1
[12] = test system: Mus musculus; experiment: Effective dose by mouse phenyl-p-benzoquinone writhing (PQW)assay after peroral administration; activity value ranges from (2.6-10.7); conditions: po; summary of the method: as §1
[13] = test system: Mus musculus; experiment: Effective dose by mouse phenyl-p-benzoquinone writhing (PQW)assay after peroral administration; activity value ranges from (18.6-69.6); conditions: po; summary of the method: as §1
[14] = test system: Mus musculus; experiment: Effective dose by mouse phenyl-p-benzoquinone writhing (PQW)assay after peroral administration; activity value ranges from (15.0-77.0); conditions: po; summary of the method: as §1
[15] = test system: Mus musculus; experiment: Effective dose by mouse phenyl-p-benzoquinone writhing (PQW)assay after peroral administration; activity value ranges from (57.4 - 203.2); conditions: po; summary of the method: as §1
[16] = test system: Mus musculus; experiment: Effective dose by mouse phenyl-p-benzoquinone writhing (PQW)assay after peroral administration; activity value ranges from (8.8-36.8); conditions: po; summary of the method: as §1
[17] = test system: Mus musculus; experiment: Effective dose by mouse phenyl-p-benzoquinone writhing (PQW)assay after peroral administration; 15.5-103; conditions: po
[18] = test system: Mus musculus; experiment: Effective dose by mouse phenyl-p-benzoquinone writhing (PQW)assay after peroral administration; activity value ranges from (0.09 - 0.86); conditions: po
[19] = test system: Rattus norvegicus; experiment: Decrease in paw volume by the effect of compound at a dose of 30 mg/kg; summary of the method: as §2
[20] = test system: Mus musculus; experiment: Effective dose by mouse phenyl-p-benzoquinone writhing (PQW)assay after peroral administration; activity value ranges from (0.37-1.52); conditions: po
[21] = test system: Mus musculus; experiment: Effective dose by mouse phenyl-p-benzoquinone writhing (PQW)assay after peroral administration; activity value ranges from (28.6-55.9); conditions: po; summary of the method: as §1
[22] = test system: Mus musculus; experiment: Effective dose by mouse phenyl-p-benzoquinone writhing (PQW)assay after peroral administration; activity value ranges from (0.66-2.55); conditions: po
[23] = test system: Mus musculus; experiment: Effective dose by mouse phenyl-p-benzoquinone writhing (PQW)assay after peroral administration; activity value ranges from (0.68-2.89); conditions: po
[24] = test system: Rattus norvegicus; experiment: Decrease in paw volume by the effect of compound at a dose 100 mg/kg; summary of the method: as §2
[25] = test system: Mus musculus; experiment: Effective dose by mouse phenyl-p-benzoquinone writhing (PQW)assay after peroral administration; activity value ranges from (2.5 - 8.9); conditions: po; summary of the method: as §1
[26] = test system: Mus musculus; experiment: Effective dose by mouse phenyl-p-benzoquinone writhing (PQW)assay after peroral administration; activity value ranges from (20.0-81.0); conditions: po; summary of the method: as §1
[27] = test system: Rattus norvegicus; experiment: Decrease in rat paw volume was evaluated at dose 100 mg/kg; summary of the method: as §2
[28] = test system: Mus musculus; experiment: Effective dose by mouse phenyl-p-benzoquinone writhing (PQW)assay after peroral administration; activity value ranges from (0.07-0.50); conditions: po
[29] = test system: Mus musculus; experiment: Effective dose by mouse phenyl-p-benzoquinone writhing (PQW)assay after peroral administration; 11.4-59.4; conditions: po
[30] = test system: Mus musculus; experiment: Effective dose by mouse phenyl-p-benzoquinone writhing (PQW)assay after peroral administration; activity value ranges from (20.0-101.0); conditions: po; summary of the method: as §1
[31] = test system: Mus musculus; experiment: Effective dose by mouse phenyl-p-benzoquinone writhing (PQW)assay after peroral administration; activity value ranges from (4.8-25.4); conditions: po; summary of the method: as §1
[32] = test system: Mus musculus; experiment: Effective dose by mouse phenyl-p-benzoquinone writhing (PQW)assay after peroral administration; activity value ranges from (4.6 - 21.7); conditions: po; summary of the method: as §1
[33] = test system: Rattus norvegicus; experiment: Decrease in paw volume by the effect of compound at a dose of 80 mg/kg; summary of the method: as §2
[34] = test system: Mus musculus; experiment: Effective dose by mouse phenyl-p-benzoquinone writhing (PQW)assay after peroral administration; activity value ranges from (10.9-40.0); conditions: po; summary of the method: as §1
[35] = test system: Mus musculus; experiment: Effective dose by mouse phenyl-p-benzoquinone writhing (PQW)assay after peroral administration; activity value ranges from (15.9-183); conditions: po; summary of the method: as §1
[36] = test system: Mus musculus; experiment: Effective dose by mouse phenyl-p-benzoquinone writhing (PQW)assay after peroral administration; activity value ranges from (1.2-4.5); conditions: po

O=S(=O)(c1nc(-c2ccccc2)c(-c2ccccc2)[nH]1)C(F)(F)C(F)Br (configuration not stated)
ED50 [1]: 6.6 mg/kg

O=S(=O)(c1nc(-c2ccc(F)cc2)c(-c2ccc(F)cc2)[nH]1)C(F)(F)C(F)F [TIFLAMIZOLE]
ED50 [2]: 0.67 mg/kg

CCSc1nc(-c2ccc(OC)cc2)c(-c2ccc(OC)cc2)[nH]1
ED50 [3]: 11 mg/kg | ED50 [4]: 5 mg/kg

Cc1ccc(-c2nc(S(=O)(=O)C(F)(F)C(F)F)[nH]c2-c2ccc(C)cc2)cc1
ED50 [5]: 11 mg/kg

COc1ccc(-c2[nH]c(S(C)(=O)=O)nc2-c2ccccc2)cc1
Decrease [6]: 33% | ED50 [7]: 26 mg/kg

O=S(=O)(c1nc(-c2ccc(Cl)cc2)c(-c2ccc(F)cc2)[nH]1)C(F)(F)C(F)F
ED50 [8]: 6.3 mg/kg

CSc1nc(-c2cccc(Cl)c2)c(-c2ccccc2)[nH]1
Decrease [9]: 43% | ED50 [10]: > 130 mg/kg

O=S(=O)(c1nc(-c2ccc(Cl)c(Cl)c2)c(-c2ccccc2)[nH]1)C(F)(F)C(F)F
ED50 [11]: 6.5 mg/kg | ED50 [4]: 0.22 mg/kg

[O-][S+](CC(F)(F)F)c1nc(-c2ccc(Cl)cc2)c(-c2ccc(Cl)cc2)[nH]1 (configuration not stated)
ED50 [12]: 5.3 mg/kg | ED50 [4]: 2.3 mg/kg

CC[S+]([O-])c1nc(-c2ccc(OC)cc2)c(-c2ccc(OC)cc2)[nH]1 (configuration not stated)
ED50 [13]: 36 mg/kg

COc1ccc(-c2nc([S+]([O-])CSC)[nH]c2-c2ccc(OC)cc2)cc1 (configuration not stated)
ED50 [14]: 34 mg/kg | ED50 [4]: 28 mg/kg

CS(=O)(=O)c1nc(-c2ccccc2Cl)c(-c2ccccc2Cl)[nH]1
ED50 [15]: 108 mg/kg | ED50 [4]: > 50 mg/kg

O=S(=O)(c1nc(-c2ccc(F)cc2)c(-c2ccc(C(F)(F)F)cc2)[nH]1)C(F)(F)C(F)F
ED50 [16]: 18 mg/kg | ED50 [4]: > 1 mg/kg

CCCSc1nc(-c2ccc(OC)cc2)c(-c2ccc(OC)cc2)[nH]1
ED50 [17]: 40 mg/kg

COc1ccc(-c2[nH]c(S(=O)(=O)C(F)(F)C(F)F)nc2-c2ccc(F)cc2)cc1
ED50 [18]: 0.28 mg/kg | ED50 [4]: 1.7 mg/kg

COc1ccc(-c2nc([S+]([O-])C(C)C)[nH]c2-c2ccc(OC)cc2)cc1 (configuration not stated)
ED50 [10]: > 130 mg/kg | Decrease [19]: 36%

O=S(=O)(c1nc(-c2ccccc2)c(-c2ccccc2)[nH]1)C(F)(F)F
ED50 [20]: 0.75 mg/kg

O=S(=O)(c1nc(-c2ccc(C(F)(F)F)cc2)c(-c2ccccc2)[nH]1)C(F)(F)C(F)F
ED50 [21]: 40 mg/kg

[O-][S+](c1nc(-c2ccc(Cl)cc2)c(-c2ccc(Cl)cc2)[nH]1)C(F)F (configuration not stated)
ED50 [22]: 1.3 mg/kg

O=S(=O)(c1nc(-c2ccc(F)cc2)c(-c2ccc(F)cc2)[nH]1)C(F)F
ED50 [23]: 1.4 mg/kg

C[S+]([O-])c1nc(-c2ccccc2)c(-c2ccccc2)[nH]1 (configuration not stated)
Decrease [24]: 33% | ED50 [10]: > 100 mg/kg

[O-][S+](c1nc(-c2ccccc2)c(-c2ccccc2)[nH]1)C(F)(F)C(F)F (configuration not stated)
ED50 [25]: 4.7 mg/kg

[O-][S+](c1nc(-c2ccc(F)cc2)c(-c2ccc(F)cc2)[nH]1)C(F)(F)F (configuration not stated)
ED50 [26]: 40 mg/kg | ED50 [4]: 0.06 mg/kg

CSc1nc(-c2ccccc2)c(-c2ccccc2)[nH]1
Decrease [27]: 20% | ED50 [10]: > 100 mg/kg

O=S(=O)(c1nc(-c2ccc(F)cc2)c(-c2ccc(F)cc2)[nH]1)C(F)(F)F
ED50 [28]: 0.19 mg/kg | ED50 [4]: 0.016 mg/kg

C=CCSc1nc(-c2ccc(OC)cc2)c(-c2ccc(OC)cc2)[nH]1
ED50 [4]: 20 mg/kg | ED50 [29]: 26 mg/kg

O=S(=O)(c1nc(-c2ccc(Cl)cc2)c(-c2ccc(C(F)(F)F)cc2)[nH]1)C(F)(F)C(F)F
ED50 [30]: 45 mg/kg

O=S(=O)(c1nc(-c2ccc(Cl)cc2)c(-c2ccc(Cl)cc2)[nH]1)C(F)(F)C(F)F
ED50 [31]: 11 mg/kg | ED50 [4]: 0.18 mg/kg

CCS(=O)(=O)c1nc(-c2ccc(OC)cc2)c(-c2ccc(OC)cc2)[nH]1
ED50 [32]: 10 mg/kg | ED50 [4]: 6 mg/kg

COc1ccc(-c2nc(S(=O)(=O)CS(C)(=O)=O)[nH]c2-c2ccc(OC)cc2)cc1
ED50 [10]: > 130 mg/kg | Decrease [33]: 43%

O=S(=O)(c1nc(-c2cccc(Cl)c2)c(-c2cccc(Cl)c2)[nH]1)C(F)(F)C(F)F
ED50 [34]: 20.9 mg/kg

[O-][S+](CC(F)(F)F)c1nc(-c2ccccc2)c(-c2ccccc2)[nH]1 (configuration not stated)
ED50 [35]: 54 mg/kg | ED50 [4]: 75 mg/kg

O=S(=O)(c1nc(-c2ccc(Cl)cc2)c(-c2ccc(Cl)cc2)[nH]1)C(F)F
ED50 [36]: 2.3 mg/kg
